From ChEMBL document CHEMBL4689842, “EUbOPEN Chemogenomics Library wave 1” (2021)
Where “and” joins values, the source holds several entries; their conditions need not be identical. Equal entries are not always repeated.

Columns and labels:
Format in all cases: toxicity, cell-based
U2OS [1] = test: Multiplex assay against U2OS; conditions: human, 10 µM, compound concentration 10 uM
Summary of the method: (§1)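 At seeding, live cells were stained with Hoechst33342, BioTracker Green Microtubule Cytoskeleton Dye, MitoTracker Red and Annexin V Alexa Fluor 680. After compound addition they were imaged on a CQ1 microscope at 37°C and 5% CO2, and CellPathfinder machine-learning gating sorted them into Hoechst high-intensity objects or normal cells, with normal cells further split into healthy, pyknosed or fragmented nuclei and pyknosed cells into mitotic or apoptotic. Tubulin, mitochondrial-mass and membrane-permeability phenotypes are given as per cents of cells with healthy nuclei.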

U2OS [2] = test: Incucyte cell viability with U2OS; conditions: human, 10 µM, compound concentration 10 uM; note: filed as whole numbers so only -1 and 0 and 1 occur
Fibroblast [3] = test: Incucyte cell viability with human fibroblast; conditions: 10 µM, compound concentration 10 uM; note: filed as whole numbers so only -1 and 0 and 1 occur
HEK-293T [4] = test: Multiplex assay against HEK293T; conditions: human, 10 µM, compound concentration 10 uM; summary of the method: as §1;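 for Population Tubulin-Different-Phenotype (%): share of the cells with healthy nuclei that show this phenotype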
Fibroblast [5] = test: Multiplex assay against human fibroblast; conditions: 10 µM, compound concentration 10 uM; summary of the method: as §1
HEK-293T [6] = test: Incucyte cell viability with HEK293T; conditions: human, 10 µM, compound concentration 10 uM; note: filed as whole numbers so only -1 and 0 and 1 occur
[7] = 0 h, replicate number 2, timepoint 0 hours
[8] = 6 h, replicate number 1, timepoint 6 hours
[9] = 12 h, replicate number 1, timepoint 12 hours
[10] = 12 h, replicate number 2, timepoint 12 hours
[11] = 18 h, replicate number 1, timepoint 18 hours
[12] = 18 h, replicate number 2, timepoint 18 hours
[13] = 24 h, replicate number 1, timepoint 24 hours
[14] = 24 h, replicate number 2, timepoint 24 hours

Cc1c(Oc2ccc(F)cc2)c(OC(C)C)nn1-c1ccc(C2CC2)cn1 [IPP/CNRS-A019]
Population Apoptotic (%) (U2OS [1]; 12 h, replicate 1): 23% and 20%
Population Fragmented Nuclei (%) (U2OS [1]; 12 h, replicate 1): 3%
Population Healthy Nuclei (%) (U2OS [1]; 12 h, replicate 1): 88%
Population Hoechst High Intensity Objects (%) (U2OS [1]; 12 h, replicate 1): 2% and 3%
Population Membrane Permeable-Phenotype (%) (U2OS [1]; 12 h, replicate 1): 12% and 11%
Population Mitochondria Different-Phenotype (%) (U2OS [1]; 12 h, replicate 1): 11% and 23%
Population Mitotic Cells (%) (U2OS [1]; 12 h, replicate 1): 76% and 80%
Population Normal (%) (U2OS [1]; 12 h, replicate 1): 97% and 96%
Population Pyknosed Nuclei (%) (U2OS [1]; 12 h, replicate 1): 7% and 6%
Population Tubulin-Different-Phenotype (%) (U2OS [1]; 12 h, replicate 1): 14% and 25%
Total Cell Count (U2OS [1]; 12 h, replicate 1): 250 and 141
Population Apoptotic (%) (U2OS [1]; 12 h, replicate 2): 50% and 33%
Population Fragmented Nuclei (%) (U2OS [1]; 12 h, replicate 2): 5% and 8%
Population Healthy Nuclei (%) (U2OS [1]; 12 h, replicate 2): 90% and 87%
Population Hoechst High Intensity Objects (%) (U2OS [1]; 12 h, replicate 2): 11% and 13%
Population Membrane Permeable-Phenotype (%) (U2OS [1]; 12 h, replicate 2): 15% and 7%
Population Mitochondria Different-Phenotype (%) (U2OS [1]; 12 h, replicate 2): 21% and 25%
Population Mitotic Cells (%) (U2OS [1]; 12 h, replicate 2): 50% and 66%
Population Normal (%) (U2OS [1]; 12 h, replicate 2): 88% and 86%
Population Pyknosed Nuclei (%) (U2OS [1]; 12 h, replicate 2): 4%
Population Tubulin-Different-Phenotype (%) (U2OS [1]; 12 h, replicate 2): 19% and 24%
Total Cell Count (U2OS [1]; 12 h, replicate 2): 152 and 113
Population Apoptotic (%) (U2OS [1]; 24 h, replicate 1): 42% and 34%
Population Fragmented Nuclei (%) (U2OS [1]; 24 h, replicate 1): 2% and 3%
Population Healthy Nuclei (%) (U2OS [1]; 24 h, replicate 1): 93% and 90%
Population Hoechst High Intensity Objects (%) (U2OS [1]; 24 h, replicate 1): 2% and 1%
Population Membrane Permeable-Phenotype (%) (U2OS [1]; 24 h, replicate 1): 8% and 7%
Population Mitochondria Different-Phenotype (%) (U2OS [1]; 24 h, replicate 1): 9%
Population Mitotic Cells (%) (U2OS [1]; 24 h, replicate 1): 57% and 65%
Population Normal (%) (U2OS [1]; 24 h, replicate 1): 97% and 98%
Population Pyknosed Nuclei (%) (U2OS [1]; 24 h, replicate 1): 5%
Population Tubulin-Different-Phenotype (%) (U2OS [1]; 24 h, replicate 1): 25% and 18%
Total Cell Count (U2OS [1]; 24 h, replicate 1): 149 and 352
Population Fragmented Nuclei (%) (U2OS [1]; 24 h, replicate 2): 8% and 7%
Population Healthy Nuclei (%) (U2OS [1]; 24 h, replicate 2): 87% and 85%
Population Hoechst High Intensity Objects (%) (U2OS [1]; 24 h, replicate 2): 4% and 5%
Population Membrane Permeable-Phenotype (%) (U2OS [1]; 24 h, replicate 2): 15% and 9%
Population Mitochondria Different-Phenotype (%) (U2OS [1]; 24 h, replicate 2): 24% and 37%
Population Normal (%) (U2OS [1]; 24 h, replicate 2): 95% and 94%
Population Pyknosed Nuclei (%) (U2OS [1]; 24 h, replicate 2): 4% and 6%
Population Tubulin-Different-Phenotype (%) (U2OS [1]; 24 h, replicate 2): 16% and 24%
Total Cell Count (U2OS [1]; 24 h, replicate 2): 184 and 121
Growth Rate (U2OS [2]; [7]): 0
Growth Rate (U2OS [2]; [8]): 1
Growth Rate (U2OS [2]; 6 h, replicate number 2, timepoint 6 hours): 0
Growth Rate (U2OS [2]; [9]): 1
Growth Rate (U2OS [2]; [10]): 0
Growth Rate (U2OS [2]; [11]): 1
Growth Rate (U2OS [2]; [12]): 0
Growth Rate (U2OS [2]; [13]): 1
Growth Rate (U2OS [2]; [14]): 0
Growth Rate (Fibroblast [3]; [7]): 0
Growth Rate (Fibroblast [3]; [8]): 0
Growth Rate (Fibroblast [3]; [9]): 0
Growth Rate (Fibroblast [3]; [10]): 1
Growth Rate (Fibroblast [3]; [11]): 0
Growth Rate (Fibroblast [3]; [12]): 1
Growth Rate (Fibroblast [3]; [13]): 0
Growth Rate (Fibroblast [3]; [14]): 1
Population Apoptotic (%) (HEK-293T [4]; 12 h, replicate 1): 12% and 19%
Population Fragmented Nuclei (%) (HEK-293T [4]; 12 h, replicate 1): 13% and 11%
Population Healthy Nuclei (%) (HEK-293T [4]; 12 h, replicate 1): 69% and 68%
Population Hoechst High Intensity Objects (%) (HEK-293T [4]; 12 h, replicate 1): 8% and 10%
Population Membrane Permeable-Phenotype (%) (HEK-293T [4]; 12 h, replicate 1): 5% and 3%
Population Mitochondria Different-Phenotype (%) (HEK-293T [4]; 12 h, replicate 1): 7% and 5%
Population Mitotic Cells (%) (HEK-293T [4]; 12 h, replicate 1): 87% and 80%
Population Normal (%) (HEK-293T [4]; 12 h, replicate 1): 91% and 89%
Population Pyknosed Nuclei (%) (HEK-293T [4]; 12 h, replicate 1): 17% and 19%
Population Tubulin-Different-Phenotype (%) (HEK-293T [4]; 12 h, replicate 1): 7% and 3%
Total Cell Count (HEK-293T [4]; 12 h, replicate 1): 607 and 515
Population Apoptotic (%) (HEK-293T [4]; 12 h, replicate 2): 15% and 18%
Population Fragmented Nuclei (%) (HEK-293T [4]; 12 h, replicate 2): 7% and 9%
Population Healthy Nuclei (%) (HEK-293T [4]; 12 h, replicate 2): 89% and 86%
Population Hoechst High Intensity Objects (%) (HEK-293T [4]; 12 h, replicate 2): 2% and 1%
Population Membrane Permeable-Phenotype (%) (HEK-293T [4]; 12 h, replicate 2): 4% and 1%
Population Mitochondria Different-Phenotype (%) (HEK-293T [4]; 12 h, replicate 2): 17%
Population Mitotic Cells (%) (HEK-293T [4]; 12 h, replicate 2): 84% and 81%
Population Normal (%) (HEK-293T [4]; 12 h, replicate 2): 97% and 98%
Population Pyknosed Nuclei (%) (HEK-293T [4]; 12 h, replicate 2): 2% and 3%
Total Cell Count (HEK-293T [4]; 12 h, replicate 2): 1658 and 1670
Population Apoptotic (%) (HEK-293T [4]; 24 h, replicate 1): 28% and 16%
Population Fragmented Nuclei (%) (HEK-293T [4]; 24 h, replicate 1): 12% and 14%
Population Healthy Nuclei (%) (HEK-293T [4]; 24 h, replicate 1): 77%
Population Hoechst High Intensity Objects (%) (HEK-293T [4]; 24 h, replicate 1): 6%
Population Membrane Permeable-Phenotype (%) (HEK-293T [4]; 24 h, replicate 1): 10%
Population Mitochondria Different-Phenotype (%) (HEK-293T [4]; 24 h, replicate 1): 4% and 8%
Population Mitotic Cells (%) (HEK-293T [4]; 24 h, replicate 1): 71% and 83%
Population Normal (%) (HEK-293T [4]; 24 h, replicate 1): 93%
Population Pyknosed Nuclei (%) (HEK-293T [4]; 24 h, replicate 1): 10% and 7%
Population Tubulin-Different-Phenotype (%) (HEK-293T [4]; 24 h, replicate 1): 6% and 9%
Total Cell Count (HEK-293T [4]; 24 h, replicate 1): 595 and 667
Population Apoptotic (%) (HEK-293T [4]; 24 h, replicate 2): 9% and 6%
Population Fragmented Nuclei (%) (HEK-293T [4]; 24 h, replicate 2): 19% and 8%
Population Healthy Nuclei (%) (HEK-293T [4]; 24 h, replicate 2): 78% and 89%
Population Hoechst High Intensity Objects (%) (HEK-293T [4]; 24 h, replicate 2): 2%
Population Membrane Permeable-Phenotype (%) (HEK-293T [4]; 24 h, replicate 2): 2%
Population Mitotic Cells (%) (HEK-293T [4]; 24 h, replicate 2): 90% and 93%
Population Normal (%) (HEK-293T [4]; 24 h, replicate 2): 97%
Population Pyknosed Nuclei (%) (HEK-293T [4]; 24 h, replicate 2): 2% and 1%
Population Tubulin-Different-Phenotype (%) (HEK-293T [4]; 24 h, replicate 2): 20%
Total Cell Count (HEK-293T [4]; 24 h, replicate 2): 2108 and 1925
Population Apoptotic (%) (Fibroblast [5]; 12 h, replicate 1): 78% and 77%
Population Fragmented Nuclei (%) (Fibroblast [5]; 12 h, replicate 1): 26% and 22%
Population Healthy Nuclei (%) (Fibroblast [5]; 12 h, replicate 1): 58% and 60%
Population Hoechst High Intensity Objects (%) (Fibroblast [5]; 12 h, replicate 1): 12% and 13%
Population Membrane Permeable-Phenotype (%) (Fibroblast [5]; 12 h, replicate 1): 5%
Population Mitochondria Different-Phenotype (%) (Fibroblast [5]; 12 h, replicate 1): 3% and 6%
Population Mitotic Cells (%) (Fibroblast [5]; 12 h, replicate 1): 21% and 22%
Population Normal (%) (Fibroblast [5]; 12 h, replicate 1): 87% and 86%
Population Pyknosed Nuclei (%) (Fibroblast [5]; 12 h, replicate 1): 15% and 18%
Population Tubulin-Different-Phenotype (%) (Fibroblast [5]; 12 h, replicate 1): 9% and 4%
Total Cell Count (Fibroblast [5]; 12 h, replicate 1): 308 and 230
Population Fragmented Nuclei (%) (Fibroblast [5]; 12 h, replicate 2): 33% and 67%
Population Healthy Nuclei (%) (Fibroblast [5]; 12 h, replicate 2): 49% and 28%
Population Hoechst High Intensity Objects (%) (Fibroblast [5]; 12 h, replicate 2): 38% and 40%
Population Mitochondria Different-Phenotype (%) (Fibroblast [5]; 12 h, replicate 2): 19% and 42%
Population Normal (%) (Fibroblast [5]; 12 h, replicate 2): 61% and 59%
Total Cell Count (Fibroblast [5]; 12 h, replicate 2): 103 and 83
Population Apoptotic (%) (Fibroblast [5]; 24 h, replicate 1): 69% and 48%
Population Fragmented Nuclei (%) (Fibroblast [5]; 24 h, replicate 1): 22% and 21%
Population Healthy Nuclei (%) (Fibroblast [5]; 24 h, replicate 1): 62% and 63%
Population Hoechst High Intensity Objects (%) (Fibroblast [5]; 24 h, replicate 1): 16% and 19%
Population Membrane Permeable-Phenotype (%) (Fibroblast [5]; 24 h, replicate 1): 5% and 4%
Population Mitochondria Different-Phenotype (%) (Fibroblast [5]; 24 h, replicate 1): 7%
Population Mitotic Cells (%) (Fibroblast [5]; 24 h, replicate 1): 30% and 51%
Population Normal (%) (Fibroblast [5]; 24 h, replicate 1): 83% and 80%
Population Pyknosed Nuclei (%) (Fibroblast [5]; 24 h, replicate 1): 14% and 15%
Population Tubulin-Different-Phenotype (%) (Fibroblast [5]; 24 h, replicate 1): 9% and 4%
Total Cell Count (Fibroblast [5]; 24 h, replicate 1): 321 and 238
Population Fragmented Nuclei (%) (Fibroblast [5]; 24 h, replicate 2): 44% and 63%
Population Healthy Nuclei (%) (Fibroblast [5]; 24 h, replicate 2): 46% and 34%
Population Hoechst High Intensity Objects (%) (Fibroblast [5]; 24 h, replicate 2): 38%
Population Membrane Permeable-Phenotype (%) (Fibroblast [5]; 24 h, replicate 2): 10% and 0%
Population Normal (%) (Fibroblast [5]; 24 h, replicate 2): 61%
Total Cell Count (Fibroblast [5]; 24 h, replicate 2): 103 and 84
Growth Rate (HEK-293T [6]; 0 h, replicate number 1, timepoint 0 hours): 0
Growth Rate (HEK-293T [6]; [7]): 1
Growth Rate (HEK-293T [6]; [14]): 1
